Test results published in ChEMBL document CHEMBL4130494, “Crassiflorone derivatives that inhibit Trypanosoma brucei glyceraldehyde-3-phosphate dehydrogenase (TbGAPDH) and Trypanosoma cruzi trypanothione reductase (TcTR) and display trypanocidal activity” (Eur J Med Chem, 2017).
Values after ≈ are worked out from the molar mass of the structure shown. Active and inactive are the calls of the source. No cut-off for these calls is given here.

test system: Trypanosoma brucei; experiment: Inhibition of Trypanosoma brucei glyceraldehyde-3-phosphate dehydrogenase at 10 uM using GAP as substrate in presence of NAD+ by spectrophotometric method relative to control; details: not given
Method in brief: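 Recombinant TbGAPDH (200–300 μg protein) in 10 mM triethanolamine, 1.7 mM NaHCO3, 100 mM KCl, 5 mM MgSO4, 1 mM EDTA, pH 7.6, 25 °C, with 400 μM NAD+, 500 μM KH2PO4, 300 μM GAP; NAD+ reduction followed at 340 nm; inhibitors from DMSO stocks; triplicate; reported as percentage activity.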

Structure (SMILES) | inhibition
COc1cccc2c1C(=O)c1c(oc3c1c(=O)oc1ccccc13)C2=O | 88%
O=C1c2cc3ccccc3cc2C(=O)c2c1oc1c2c(=O)oc2ccccc21 | inactive
CC(=O)Oc1cccc2c1C(=O)c1c(oc3c1c(=O)oc1ccccc13)C2=O | inactive
CC(=O)Oc1cccc2c1C(=O)c1oc3c(c1C2=O)c(=O)oc1ccccc13 | inactive

target: Trypanothione reductase (Trypanosoma cruzi) (UniProt P28593); experiment: Inhibition of Trypanosoma cruzi trypanothione reductase assessed as reduction in NADPH consumption at 10 uM using 100 uM trypanothione disulfide as substrate by spectrophotometric method; details: not given
Method in brief: (§1)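 Recombinant TcTR (5–10 mU) at 25 °C in 40 mM HEPES, 1 mM EDTA, pH 7.5, 100 μM NADPH, 5% DMSO; started with trypanothione disulfide; NADPH consumption read at 340 nm; percentage inhibition calculated.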

Sequence of Trypanothione reductase (Trypanosoma cruzi) (P28593 whole entry, looked up): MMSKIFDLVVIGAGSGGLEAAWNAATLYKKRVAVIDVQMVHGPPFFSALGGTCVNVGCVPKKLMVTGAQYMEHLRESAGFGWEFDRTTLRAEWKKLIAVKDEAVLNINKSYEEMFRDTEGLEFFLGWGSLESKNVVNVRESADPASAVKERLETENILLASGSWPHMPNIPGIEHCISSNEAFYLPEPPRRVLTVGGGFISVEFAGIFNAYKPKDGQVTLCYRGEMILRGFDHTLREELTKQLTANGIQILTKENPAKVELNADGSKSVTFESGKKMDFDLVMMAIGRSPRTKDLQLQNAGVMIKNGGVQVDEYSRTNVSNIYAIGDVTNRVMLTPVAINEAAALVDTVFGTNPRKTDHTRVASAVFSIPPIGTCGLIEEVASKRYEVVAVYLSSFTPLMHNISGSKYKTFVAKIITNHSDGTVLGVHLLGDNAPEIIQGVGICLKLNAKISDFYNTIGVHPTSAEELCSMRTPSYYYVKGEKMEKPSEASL

Structure (SMILES) | inhibition
COc1cccc2c1C(=O)c1c(oc3c1c(=O)oc1ccccc13)C2=O | 8.1%
O=C1c2cc3ccccc3cc2C(=O)c2c1oc1c2c(=O)oc2ccccc21 | 7.9%
CC(=O)Oc1cccc2c1C(=O)c1c(oc3c1c(=O)oc1ccccc13)C2=O | 37%

target: Trypanothione reductase (Trypanosoma cruzi) (UniProt P28593); experiment: Inhibition of Trypanosoma cruzi trypanothione reductase assessed as reduction in NADPH consumption at 10 uM using 40 uM trypanothione disulfide as substrate by spectrophotometric method; details: not given; method in brief: as §1

Structure (SMILES) | inhibition
COc1cccc2c1C(=O)c1c(oc3c1c(=O)oc1ccccc13)C2=O | 20.6%
O=C1c2cc3ccccc3cc2C(=O)c2c1oc1c2c(=O)oc2ccccc21 | 2.1%
CC(=O)Oc1cccc2c1C(=O)c1c(oc3c1c(=O)oc1ccccc13)C2=O | 37.2%

target: Trypanothione reductase (Trypanosoma cruzi) (UniProt P28593); experiment: Inhibition of Trypanosoma cruzi trypanothione reductase assessed as reduction in NADPH consumption at 5 uM using 100 uM trypanothione disulfide as substrate by spectrophotometric method relative to control; details: not given; method in brief: as §1

Structure (SMILES) | inhibition
CC(=O)Oc1cccc2c1C(=O)c1oc3c(c1C2=O)c(=O)oc1ccccc13 | 35.2%

target: Trypanothione reductase (Trypanosoma cruzi) (UniProt P28593); experiment: Inhibition of Trypanosoma cruzi trypanothione reductase assessed as reduction in NADPH consumption at 5 uM using 40 uM trypanothione disulfide as substrate by spectrophotometric method relative to control; details: not given; method in brief: as §1

Structure (SMILES) | inhibition
CC(=O)Oc1cccc2c1C(=O)c1oc3c(c1C2=O)c(=O)oc1ccccc13 | 41%

test system: Trypanosoma brucei brucei; experiment: Growth inhibition of Trypanosoma brucei brucei Lister 427 bloodstream forms at 5 uM by SYBR Green based assay relative to control; type: functional; details: read-out: GI

Structure (SMILES) | inhibition of growth at 5 µM
COc1cccc2c1C(=O)c1c(oc3c1c(=O)oc1ccccc13)C2=O | 29%
CC(=O)Oc1cccc2c1C(=O)c1oc3c(c1C2=O)c(=O)oc1ccccc13 | 38%

target: hERG (KCNH2) (Homo sapiens, UniProt Q12809); experiment: Inhibition of Tracer Red binding to human ERG expressed in membranes at 10 uM by fluorescence polarization assay relative to control; details: membranes expressing human ERG, probe Tracer Red
Method in brief: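 Fluorescence polarization displacement of a high-affinity red fluorescent tracer from hERG channel–containing membrane fraction.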

Sequence of hERG (KCNH2) (Q12809 whole entry): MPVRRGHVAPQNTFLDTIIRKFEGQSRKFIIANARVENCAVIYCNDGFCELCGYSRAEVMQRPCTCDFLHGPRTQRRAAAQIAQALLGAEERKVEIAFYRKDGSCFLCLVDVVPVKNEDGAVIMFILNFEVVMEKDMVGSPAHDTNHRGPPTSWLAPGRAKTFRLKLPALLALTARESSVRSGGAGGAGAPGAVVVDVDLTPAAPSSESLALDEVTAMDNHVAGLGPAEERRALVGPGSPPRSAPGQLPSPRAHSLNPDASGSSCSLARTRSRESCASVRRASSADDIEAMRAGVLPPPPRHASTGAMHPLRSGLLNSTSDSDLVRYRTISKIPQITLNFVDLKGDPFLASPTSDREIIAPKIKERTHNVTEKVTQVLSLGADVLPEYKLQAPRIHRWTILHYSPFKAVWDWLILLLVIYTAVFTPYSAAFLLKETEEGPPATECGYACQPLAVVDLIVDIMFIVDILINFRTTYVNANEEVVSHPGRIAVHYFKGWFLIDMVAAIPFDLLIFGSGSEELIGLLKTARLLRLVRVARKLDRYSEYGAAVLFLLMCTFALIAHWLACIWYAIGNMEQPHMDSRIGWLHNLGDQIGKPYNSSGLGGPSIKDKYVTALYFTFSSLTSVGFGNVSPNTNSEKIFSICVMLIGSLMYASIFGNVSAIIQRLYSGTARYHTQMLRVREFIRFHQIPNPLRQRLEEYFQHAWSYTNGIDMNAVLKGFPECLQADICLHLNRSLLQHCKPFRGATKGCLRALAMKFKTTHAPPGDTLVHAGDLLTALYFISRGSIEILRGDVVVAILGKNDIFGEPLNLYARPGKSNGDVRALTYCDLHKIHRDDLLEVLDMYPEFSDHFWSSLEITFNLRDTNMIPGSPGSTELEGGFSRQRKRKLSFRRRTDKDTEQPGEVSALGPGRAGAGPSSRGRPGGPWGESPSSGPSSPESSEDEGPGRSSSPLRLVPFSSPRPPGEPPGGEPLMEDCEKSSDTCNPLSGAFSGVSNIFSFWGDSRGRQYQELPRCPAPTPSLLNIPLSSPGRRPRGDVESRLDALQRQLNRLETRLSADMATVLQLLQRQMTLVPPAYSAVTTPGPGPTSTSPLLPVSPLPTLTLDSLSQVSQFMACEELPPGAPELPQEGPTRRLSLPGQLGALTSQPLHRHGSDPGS

Structure (SMILES) | inhibition at 10 µM
COc1cccc2c1C(=O)c1c(oc3c1c(=O)oc1ccccc13)C2=O | -58%
O=C1c2cc3ccccc3cc2C(=O)c2c1oc1c2c(=O)oc2ccccc21 | 9.77%
CC(=O)Oc1cccc2c1C(=O)c1c(oc3c1c(=O)oc1ccccc13)C2=O | 4.02%
CC(=O)Oc1cccc2c1C(=O)c1oc3c(c1C2=O)c(=O)oc1ccccc13 | 86.8%

target: T1, CYP1A2 (Homo sapiens, UniProt P05177); experiment: Inhibition of human CYP1A2 at 10 uM by P450-Glo assay relative to control; type: ADME; details: not given
T1 sequence (P05177 whole entry): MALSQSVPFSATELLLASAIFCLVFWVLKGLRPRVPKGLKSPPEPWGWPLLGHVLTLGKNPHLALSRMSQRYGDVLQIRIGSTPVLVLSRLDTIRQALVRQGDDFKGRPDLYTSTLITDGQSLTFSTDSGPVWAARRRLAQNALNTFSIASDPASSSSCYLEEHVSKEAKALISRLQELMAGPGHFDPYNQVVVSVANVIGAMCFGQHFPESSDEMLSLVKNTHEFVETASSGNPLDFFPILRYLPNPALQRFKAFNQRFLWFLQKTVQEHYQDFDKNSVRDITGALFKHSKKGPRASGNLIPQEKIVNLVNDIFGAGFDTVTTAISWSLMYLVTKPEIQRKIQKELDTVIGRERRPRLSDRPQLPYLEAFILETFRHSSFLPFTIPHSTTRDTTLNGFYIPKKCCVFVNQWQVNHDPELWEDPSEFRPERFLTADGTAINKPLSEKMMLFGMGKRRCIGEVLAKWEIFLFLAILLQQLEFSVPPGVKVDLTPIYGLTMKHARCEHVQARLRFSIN
Method in brief: (§2)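 P450-Glo luminescent platform: CYP action on each substrate generates light; decreased light taken as inhibition.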

Structure (SMILES) | inhibition at 10 µM
COc1cccc2c1C(=O)c1c(oc3c1c(=O)oc1ccccc13)C2=O | 87.2%
O=C1c2cc3ccccc3cc2C(=O)c2c1oc1c2c(=O)oc2ccccc21 | 38.5%
CC(=O)Oc1cccc2c1C(=O)c1c(oc3c1c(=O)oc1ccccc13)C2=O | 94.6%
CC(=O)Oc1cccc2c1C(=O)c1oc3c(c1C2=O)c(=O)oc1ccccc13 | 93.5%

target: CYP2C9 (Homo sapiens, UniProt P11712); experiment: Inhibition of human CYP2C9 at 10 uM by P450-Glo assay relative to control; type: ADME; details: not given; method in brief: as §2
Sequence (P11712 whole entry): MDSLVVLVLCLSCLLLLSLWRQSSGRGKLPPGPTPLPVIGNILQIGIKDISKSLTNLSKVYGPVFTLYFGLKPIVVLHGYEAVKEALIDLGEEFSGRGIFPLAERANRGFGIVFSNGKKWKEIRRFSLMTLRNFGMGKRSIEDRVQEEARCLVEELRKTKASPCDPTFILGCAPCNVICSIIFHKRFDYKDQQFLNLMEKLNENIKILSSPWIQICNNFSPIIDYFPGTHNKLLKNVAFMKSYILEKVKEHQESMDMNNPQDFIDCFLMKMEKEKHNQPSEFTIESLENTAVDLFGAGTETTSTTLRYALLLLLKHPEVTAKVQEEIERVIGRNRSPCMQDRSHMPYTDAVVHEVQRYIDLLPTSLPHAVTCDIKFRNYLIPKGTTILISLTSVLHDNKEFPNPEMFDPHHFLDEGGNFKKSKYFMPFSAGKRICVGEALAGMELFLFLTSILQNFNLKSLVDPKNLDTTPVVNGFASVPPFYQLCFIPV

Structure (SMILES) | inhibition at 10 µM
COc1cccc2c1C(=O)c1c(oc3c1c(=O)oc1ccccc13)C2=O | 61.6%
O=C1c2cc3ccccc3cc2C(=O)c2c1oc1c2c(=O)oc2ccccc21 | 42.4%
CC(=O)Oc1cccc2c1C(=O)c1c(oc3c1c(=O)oc1ccccc13)C2=O | 92.5%
CC(=O)Oc1cccc2c1C(=O)c1oc3c(c1C2=O)c(=O)oc1ccccc13 | 99.2%

target: CYP2C19 (Homo sapiens, UniProt P33261); experiment: Inhibition of human CYP2C19 at 10 uM by P450-Glo assay relative to control; type: ADME; details: not given; method in brief: as §2
Sequence (P33261 whole entry): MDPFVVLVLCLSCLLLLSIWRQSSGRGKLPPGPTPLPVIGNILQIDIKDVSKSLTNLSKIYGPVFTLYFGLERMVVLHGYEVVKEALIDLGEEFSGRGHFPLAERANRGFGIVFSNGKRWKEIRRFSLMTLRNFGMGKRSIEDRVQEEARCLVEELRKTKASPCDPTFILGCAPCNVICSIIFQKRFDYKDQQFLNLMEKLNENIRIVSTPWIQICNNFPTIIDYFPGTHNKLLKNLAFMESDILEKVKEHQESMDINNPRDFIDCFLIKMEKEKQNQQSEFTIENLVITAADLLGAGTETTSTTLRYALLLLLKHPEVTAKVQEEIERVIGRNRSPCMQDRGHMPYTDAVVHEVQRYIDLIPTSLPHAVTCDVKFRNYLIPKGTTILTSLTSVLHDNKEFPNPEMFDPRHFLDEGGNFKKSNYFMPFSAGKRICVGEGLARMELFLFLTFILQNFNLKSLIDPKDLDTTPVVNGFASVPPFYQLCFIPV

Structure (SMILES) | inhibition at 10 µM
COc1cccc2c1C(=O)c1c(oc3c1c(=O)oc1ccccc13)C2=O | 71%
O=C1c2cc3ccccc3cc2C(=O)c2c1oc1c2c(=O)oc2ccccc21 | 35.7%
CC(=O)Oc1cccc2c1C(=O)c1c(oc3c1c(=O)oc1ccccc13)C2=O | 103%
CC(=O)Oc1cccc2c1C(=O)c1oc3c(c1C2=O)c(=O)oc1ccccc13 | 109%

target: CYP2D6 (Homo sapiens, UniProt P10635); experiment: Inhibition of human CYP2D6 at 10 uM by P450-Glo assay relative to control; type: ADME; details: not given; method in brief: as §2
Sequence (P10635 whole entry): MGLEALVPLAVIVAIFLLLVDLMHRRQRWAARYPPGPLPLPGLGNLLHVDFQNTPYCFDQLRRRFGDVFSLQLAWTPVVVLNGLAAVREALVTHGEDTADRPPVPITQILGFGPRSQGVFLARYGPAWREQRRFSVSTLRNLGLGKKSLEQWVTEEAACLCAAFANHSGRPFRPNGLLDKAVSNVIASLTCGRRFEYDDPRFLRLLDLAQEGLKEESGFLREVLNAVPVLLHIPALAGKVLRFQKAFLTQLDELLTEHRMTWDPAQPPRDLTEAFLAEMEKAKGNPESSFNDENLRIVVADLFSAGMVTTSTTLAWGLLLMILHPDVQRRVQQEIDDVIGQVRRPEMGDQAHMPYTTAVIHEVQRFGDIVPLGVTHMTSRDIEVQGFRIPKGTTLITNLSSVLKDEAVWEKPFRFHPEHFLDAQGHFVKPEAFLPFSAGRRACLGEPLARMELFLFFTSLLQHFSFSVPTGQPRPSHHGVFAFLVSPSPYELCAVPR

Structure (SMILES) | inhibition at 10 µM
COc1cccc2c1C(=O)c1c(oc3c1c(=O)oc1ccccc13)C2=O | 101%
O=C1c2cc3ccccc3cc2C(=O)c2c1oc1c2c(=O)oc2ccccc21 | 55%
CC(=O)Oc1cccc2c1C(=O)c1c(oc3c1c(=O)oc1ccccc13)C2=O | 106%
CC(=O)Oc1cccc2c1C(=O)c1oc3c(c1C2=O)c(=O)oc1ccccc13 | 108%

target: CYP3A4 (Homo sapiens, UniProt P08684); experiment: Inhibition of human CYP3A4 at 10 uM by P450-Glo assay relative to control; type: ADME; details: not given; method in brief: as §2
Sequence (P08684 whole entry): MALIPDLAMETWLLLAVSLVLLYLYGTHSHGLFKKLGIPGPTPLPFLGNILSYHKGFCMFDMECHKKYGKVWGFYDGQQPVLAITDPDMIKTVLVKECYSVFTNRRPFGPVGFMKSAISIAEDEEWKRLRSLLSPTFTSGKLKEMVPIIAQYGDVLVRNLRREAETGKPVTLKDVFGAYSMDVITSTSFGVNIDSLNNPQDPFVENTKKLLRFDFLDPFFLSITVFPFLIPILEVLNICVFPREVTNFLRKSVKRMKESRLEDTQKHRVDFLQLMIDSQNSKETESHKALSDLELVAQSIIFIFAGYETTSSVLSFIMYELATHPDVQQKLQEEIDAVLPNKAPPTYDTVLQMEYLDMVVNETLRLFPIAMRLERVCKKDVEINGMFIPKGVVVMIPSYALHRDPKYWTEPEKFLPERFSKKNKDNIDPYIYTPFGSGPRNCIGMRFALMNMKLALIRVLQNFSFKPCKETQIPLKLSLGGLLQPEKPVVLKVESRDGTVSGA

Structure (SMILES) | inhibition at 10 µM
COc1cccc2c1C(=O)c1c(oc3c1c(=O)oc1ccccc13)C2=O | 22.1%
O=C1c2cc3ccccc3cc2C(=O)c2c1oc1c2c(=O)oc2ccccc21 | 7.93%
CC(=O)Oc1cccc2c1C(=O)c1c(oc3c1c(=O)oc1ccccc13)C2=O | 88.2%
CC(=O)Oc1cccc2c1C(=O)c1oc3c(c1C2=O)c(=O)oc1ccccc13 | 88.7%

test system: not listed separately; experiment: Cytotoxicity against human A549 cells assessed as cell growth at 10 uM by CellTiter-Glo assay relative to control; type: cell-based; details: read-out: Activity
Method in brief: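 A549 cells; cellular ATP measured by CellTiter-Glo luminescence as a proxy for cell number; paclitaxel 10 μM as positive control.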

Structure (SMILES) | viability at 10 µM
COc1cccc2c1C(=O)c1c(oc3c1c(=O)oc1ccccc13)C2=O | 130%
O=C1c2cc3ccccc3cc2C(=O)c2c1oc1c2c(=O)oc2ccccc21 | 140%
CC(=O)Oc1cccc2c1C(=O)c1c(oc3c1c(=O)oc1ccccc13)C2=O | 157%
CC(=O)Oc1cccc2c1C(=O)c1oc3c(c1C2=O)c(=O)oc1ccccc13 | 183%

test system: 786-0; experiment: Cytotoxicity against human 786-O cells assessed as mitochondrial viability at 10 uM by CMXRos staining based high-content imaging analysis relative to control; type: cell-based; details: 786-0, 10 µM
Method in brief: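 786-O cells kept in RPMI-1640 with 2 mM glutamine, 10% FCS, streptomycin and penicillin G; mitochondria of live cells stained with MitoTracker Red CMXRos and imaged by high-content imaging.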

Structure (SMILES) | Activity
COc1cccc2c1C(=O)c1c(oc3c1c(=O)oc1ccccc13)C2=O | 96.22%
O=C1c2cc3ccccc3cc2C(=O)c2c1oc1c2c(=O)oc2ccccc21 | 89.59%
CC(=O)Oc1cccc2c1C(=O)c1c(oc3c1c(=O)oc1ccccc13)C2=O | 98.86%
CC(=O)Oc1cccc2c1C(=O)c1oc3c(c1C2=O)c(=O)oc1ccccc13 | 90.52%

target: T2, Pteridine reductase 1 (Leishmania major) (UniProt Q01782); experiment: Inhibition of Leishmania major pteridine reductase 1 assessed as reduction in conversion of dihydrobiopterin to tetrahydrobiopterin at 10 uM up to 50 mins in presence of NADPH by cytochrome c reduction coupled photometric assay relative to control; details: not given
T2 sequence (whole entry): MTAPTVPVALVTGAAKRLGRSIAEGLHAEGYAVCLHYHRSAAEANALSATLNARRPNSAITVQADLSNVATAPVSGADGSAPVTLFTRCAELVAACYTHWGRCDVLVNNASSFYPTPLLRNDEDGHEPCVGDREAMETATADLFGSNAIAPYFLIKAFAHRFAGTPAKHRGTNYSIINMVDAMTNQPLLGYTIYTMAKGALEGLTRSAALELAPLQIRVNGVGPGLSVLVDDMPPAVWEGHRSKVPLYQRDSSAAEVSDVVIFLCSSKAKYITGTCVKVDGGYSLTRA

Structure (SMILES) | inhibition
COc1cccc2c1C(=O)c1c(oc3c1c(=O)oc1ccccc13)C2=O | 2.98%
O=C1c2cc3ccccc3cc2C(=O)c2c1oc1c2c(=O)oc2ccccc21 | 5.16%

target: T3, Pteridine reductase, putative (Trypanosoma brucei) (UniProt Q581W1); experiment: Inhibition of Trypanosoma brucei pteridine reductase 1 assessed as reduction in conversion of dihydrobiopterin to tetrahydrobiopterin at 10 uM up to 50 mins in presence of NADPH by cytochrome c reduction coupled photometric assay relative to control; details: not given
T3 sequence (whole entry): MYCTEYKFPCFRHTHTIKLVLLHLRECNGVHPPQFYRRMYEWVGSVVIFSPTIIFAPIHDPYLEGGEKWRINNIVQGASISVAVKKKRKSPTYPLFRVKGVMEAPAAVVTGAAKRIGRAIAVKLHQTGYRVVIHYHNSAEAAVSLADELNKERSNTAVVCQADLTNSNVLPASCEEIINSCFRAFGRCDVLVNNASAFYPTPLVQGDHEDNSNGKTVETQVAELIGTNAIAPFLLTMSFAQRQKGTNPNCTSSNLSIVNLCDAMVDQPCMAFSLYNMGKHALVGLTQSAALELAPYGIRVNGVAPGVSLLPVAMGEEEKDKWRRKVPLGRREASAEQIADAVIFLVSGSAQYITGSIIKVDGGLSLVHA

Structure (SMILES) | inhibition
COc1cccc2c1C(=O)c1c(oc3c1c(=O)oc1ccccc13)C2=O | -6.79%
O=C1c2cc3ccccc3cc2C(=O)c2c1oc1c2c(=O)oc2ccccc21 | 6.11%

test system: not listed separately; experiment: Solubility in PBS after overnight incubation by nephelometry; type: physicochemical; details: not given

Structure (SMILES) | solubility kinetic
COc1cccc2c1C(=O)c1c(oc3c1c(=O)oc1ccccc13)C2=O | 70 µM (≈ 24.2 µg/mL)
O=C1c2cc3ccccc3cc2C(=O)c2c1oc1c2c(=O)oc2ccccc21 | 35 µM (≈ 12.8 µg/mL)
CC(=O)Oc1cccc2c1C(=O)c1c(oc3c1c(=O)oc1ccccc13)C2=O | 35 µM (≈ 13.1 µg/mL)
CC(=O)Oc1cccc2c1C(=O)c1oc3c(c1C2=O)c(=O)oc1ccccc13 | 35 µM (≈ 13.1 µg/mL)

test system: not listed separately; experiment: Solubility in pH 7.4 Hanks simulated body fluid after overnight incubation by nephelometry; type: physicochemical; details: not given

Structure (SMILES) | solubility kinetic
COc1cccc2c1C(=O)c1c(oc3c1c(=O)oc1ccccc13)C2=O | 35 µM (≈ 12.1 µg/mL)
O=C1c2cc3ccccc3cc2C(=O)c2c1oc1c2c(=O)oc2ccccc21 | 70 µM (≈ 25.6 µg/mL)
CC(=O)Oc1cccc2c1C(=O)c1c(oc3c1c(=O)oc1ccccc13)C2=O | 35 µM (≈ 13.1 µg/mL)
CC(=O)Oc1cccc2c1C(=O)c1oc3c(c1C2=O)c(=O)oc1ccccc13 | 35 µM (≈ 13.1 µg/mL)
